Experimental data: ChEMBL document CHEMBL1914407, “New dammarane-type glucosides as potential activators of AMP-activated protein kinase (AMPK) from Gynostemma pentaphyllum” (Bioorg Med Chem, 2011)
Activity calls are given as the source filed them.

What was measured:
L6 [1] = test: Increase in AMPK alpha-mediated GLUT4 translocation into plasma membrane in rat L6 cells assessed as [3H]2-deoxy-glucose uptake after 2 hrs by scintillation counting relative to control; assay type: cell-based
Outline: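 2-Deoxy-[3H]D-glucose added for 10 min, then three ice-cold 0.9% NaCl washes. Cytochalasin B (10 µM) blank subtracted. Cells collected in 0.05 N NaOH and counted by scintillation. Expressed as pmol 2-DG/min/mg protein or fold over control. Mean ± S.D. of three experiments.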

L6 [2] = test: Induction of AMPK alpha-mediated ACC phosphorylation at ser79 in rat L6 cells after 2 hrs by Western blot analysis; assay type: cell-based
Outline: (§1)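 Differentiated L6 myotubes treated 2 h with a range of compound concentrations (DMSO vehicle), then lysed in pH 8.0 Tris buffer containing NP-40, EDTA, DTT, PMSF, orthovanadate, NaF and protease inhibitors. Immunoblotted for phospho-AMPKα1/2 (Thr172), total AMPK, phospho-ACC (Ser79) and total ACC.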

L6 [3] = test: Induction of AMPK-alpha phosphorylation at thr172 in rat L6 cells after 2 hrs by Western blot analysis; assay type: cell-based; outline: as §1
L6 [4] = test: Induction of AMPK-alpha phosphorylation at thr172 in rat L6 cells at 12 uM by Western blot analysis in presence of 10 uM of AMPK inhibitor; assay type: cell-based
Outline: (§2)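 L6 myotubes pretreated 10 min with the AMPK inhibitor compound C (10 µM), then exposed to compound for 2 h (DMSO vehicle). Lysates immunoblotted for phospho-AMPKα1/2 (Thr172) and total AMPK.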

L6 [5] = test: Increase in beta-oxidation in rat L6 cells assessed as tritiated water production at 12 uM by scintillation counter method; assay type: functional, cell-based
Outline: (§3)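 Fatty acid β-oxidation measured in differentiated L6 myotubes treated with compound, using DMSO as vehicle control. 3H2O formed was quantified in a scintillation counter.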

L6 [6] = test: Induction of AMPK-alpha phosphorylation at thr172 in rat L6 cells at 150 uM by Western blot analysis in presence of 10 uM of AMPK inhibitor; assay type: cell-based; outline: as §2
L6 [7] = test: Increase in beta-oxidation in rat L6 cells assessed as tritiated water production at 150 uM by scintillation counting; assay type: functional, cell-based; outline: as §3

Measured: Activity

C=C(CCC=C(C)C)[C@H]1CC[C@]2(C)[C@@H]1[C@H](O)C[C@@H]1[C@@]3(C)C[C@@H](O)[C@H](O[C@@H]4O[C@H](CO)[C@@H](O)[C@H](O)[C@H]4O[C@@H]4O[C@H](CO)[C@@H](O)[C@H](O)[C@H]4O)C(C)(C)[C@@H]3CC[C@]12C
active: L6 [1] Dose-dependent effect | L6 [2] Dose-dependent effect | L6 [3] Dose-dependent effect | L6 [4] | L6 [5]

CC(C)=CC/C=C(\C)[C@H]1CC[C@]2(C)[C@@H]1[C@H](O)C[C@@H]1[C@@]3(C)C[C@@H](O)[C@H](O[C@@H]4O[C@H](CO)[C@@H](O)[C@H](O)[C@H]4O[C@@H]4O[C@H](CO)[C@@H](O)[C@H](O)[C@H]4O)C(C)(C)[C@@H]3CC[C@]12C
active: L6 [1] Dose-dependent effect | L6 [2] Dose-dependent effect | L6 [3] Dose-dependent effect | L6 [6] | L6 [7]
